Source: ChEMBL document CHEMBL4765441, “Design, synthesis and anti-cancer activity of pyrrole-imidazole polyamides through target-downregulation of c-kit gene expression” (Eur J Med Chem, 2020)
The source made the active and inactive calls. No cut-off for these calls is given here.

Tests used:
A549 [1] = assay: Induction of apoptosis in human A549 cells assessed as early apoptotic cells at 15 uM incubated for 36 hrs by Annexin V-FITC/propidium iodide staining-based flow cytometric analysis (reference value: 1.41 %); format: functional
[2] = Drug localization in nucleus of human SGC-7901 cells incubated for 24 hrs by Hoechst-33342 staining based confocal laser scanning microscopic analysis; format: ADME, subcellular; settings: sgc-7901, 24 h
Outline: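 SGC-7901 cells cultured 24 h, then given fluorescein-labeled polyamide (1.0, unit unclear) for 4 h. Medium replaced and culture continued 20 h. Live cells viewed at ×300, then fixed in 4% paraformaldehyde for 10 min. Nuclei stained with Hoechst 33342 for 5 min, PBS-washed, imaged by confocal laser scanning microscopy.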

SGC-7901 [3] = assay: Induction of apoptosis in human SGC7901 cells assessed as late apoptotic cells at 7.5 uM incubated for 36 hrs by Annexin V-FITC/propidium iodide staining-based flow cytometric analysis (reference value: 3.69 %); format: functional
SGC-7901 [4] = assay: Induction of apoptosis in human SGC7901 cells assessed as early apoptotic cells at 7.5 uM incubated for 36 hrs by Annexin V-FITC/propidium iodide staining-based flow cytometric analysis (reference value: 2.74 %); format: functional
A549 [5] = assay: Induction of apoptosis in human A549 cells assessed as viable cells at 7.5 uM incubated for 36 hrs by Annexin V-FITC/propidium iodide staining-based flow cytometric analysis (reference value: 97.9 %); format: functional; settings: read-out: Activity
dsDNA = assay: Binding affinity to 5'-AGGGGAGGCGAGGAGGGGCGTGGCCGG-3'/3'-TCCCCTCCGCTCCTCCCCGCACCGGCC-5' dsDNA (unknown origin) by circular dichroism spectroscopic analysis; format: nucleic-acid assay; settings: Homo sapiens
Outline: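 Target duplex annealed at 95 °C, held 24 h in pH 7.0 buffer (10 mM sodium cacodylate, 100 mM NaCl, 0.5% DMSO), then degassed. Compound titrated in at compound:DNA ratios 0.0–3.0, room temperature, 15 min equilibration per addition. CD read 225–400 nm in a 5 mm quartz cell at 100 nm/min, 5.0 nm bandwidth. Average of three parallel runs.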

SGC-7901 [6] = assay: Induction of apoptosis in human SGC7901 cells assessed as necrotic cells at 7.5 uM incubated for 36 hrs by Annexin V-FITC/propidium iodide staining-based flow cytometric analysis (reference value: 0.34 %); format: functional

## CC(=O)Nc1cn(C)c(C(=O)Nc2cn(C)c(C(=O)Nc3cc(C(=O)Nc4cn(C)c(C(=O)NCCC(=O)Nc5cn(C)c(C(=O)Nc6cn(C)c(C(=O)NCC[C@@H](N)C(=O)Nc7cc(C(=O)Nc8cc(C(=O)NC[C@@H](O)CC(=O)Nc9cc(C(=O)Nc%10cn(C)c(C(=O)Nc%11cc(C(=O)Nc%12cc(C(=O)NCCC(=O)NCCCN(C)C)n(C)c%12)n(C)c%11)n%10)n(C)c9)n(C)c8)n(C)c7)n6)n5)n4)n(C)c3)n2)n1.Cl.Cl
A549 [1]
  Activity: 28.9%
[2]
  Drug uptake: Active
SGC-7901 [3]
  Activity: 10.2%
SGC-7901 [4]
  Activity: 32.4%
A549 [5]
  viability at 7.5 µM: 60.5%
dsDNA
  Activity: Active
SGC-7901 [6]
  Activity: 0.92%
